Reference: ChEMBL document CHEMBL5137066, “Discovery of BLU-945, a Reversible, Potent, and Wild-Type-Sparing Next-Generation EGFR Mutant Inhibitor for Treatment-Resistant Non-Small-Cell Lung Cancer” (J Med Chem, 2022)
Active and inactive are the calls of the source. The rule behind the calls is not given here.

Legend:
[1] = Plasma clearance in beagle dog at 0.5 mg/kg, iv; type: ADME, organism-based, Canis lupus familiaris
Method in brief: (§1)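 Beagle dogs, single IV dose of 0.5 mg/kg in 5% DMSO + 5% kolliphor HS 15 + 90% saline. Clearance is plasma clearance.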

[2] = Plasma clearance in cynomolgus monkey at 0.5 mg/kg, iv; type: ADME, organism-based, Macaca fascicularis
Method in brief: (§2)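 Cynomolgus monkeys given a single IV bolus of 0.5 mg/kg in 5% DMSO + 5% kolliphor HS 15 + 90% saline. Clearance is plasma clearance after the bolus.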

[3] = Intrinsic clearance in human hepatocytes assessed per million cells; type: ADME, cell-based, Hepatocyte
Method in brief: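 Intrinsic clearance measured in isolated hepatocytes of each species, expressed in μL/min/million cells.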

[4] = Volume of distribution at steady state in Beagle dog at 0.5 mg/kg, iv; type: ADME, organism-based, Canis lupus familiaris; details: in vivo, read-out: Vdss
[5] = Plasma protein binding in dog assessed as unbound fraction by ultracentrifugation method; type: ADME, cell-free, Canis lupus familiaris
Method in brief: (§3)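 Plasma protein binding determined by ultracentrifugation, reported as the unbound fraction.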

[6] = Intrinsic clearance in cynomolgus monkey liver microsomes in presence of NADPH; type: ADME, Macaca fascicularis, Microsome
Method in brief: (§4)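 Intrinsic clearance measured in isolated liver microsomes of each species with NADPH, expressed in μL/min/mg.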

[7] = Intrinsic clearance in human liver microsomes in presence of NADPH; type: ADME, Microsome; method in brief: as §4
[8] = Thermodynamic solubility of the compound at pH 6.5; type: physicochemical; details: buffer
[9] = Apparent permeability across apical to basolateral side in MDCK-MDR1 cells; type: ADME, cell-based, Canis lupus familiaris; details: dog
[10] = Toxicity in BALB/c nude mouse xenografted with human NCI-H1975 cells assessed as effect on body weight at 30 mg/kg, po bid administered via oral gavage for 14 days; type: organism-based; details: in vivo, 336 h, time 14 day
Method in brief: (§5)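 Female BALB/c nude mice, 6–8 weeks old, inoculated s.c. in right flank with 5 × 10^6 NCI-H1975 cells in PBS:Matrigel 1:1. Randomized and dosed by oral gavage BID once mean tumor volume reached ~155 mm3. Tumor size and body weight measured every second day. Volume = 0.5ab2 (a, b long and short diameters). Plasma taken 2, 6, 12 h after the last dose for LC-MS/MS.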

[11] = Plasma clearance in Sprague-Dawley rat at 1 mg/kg, iv; type: ADME, organism-based
Method in brief: (§6)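 Sprague–Dawley rats (n = 3), single IV bolus of 1 mg/kg in 10% DMSO, 10% solutol, 80% of a 20% HP-β-CD solution (in water or in saline, depending on compound). Clearance is plasma clearance after the IV bolus.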

[12] = Volume of distribution at steady state in cynomolgus monkey at 0.5 mg/kg, iv; type: ADME, organism-based, Macaca fascicularis; details: in vivo, read-out: Vdss
[13] = Lipophilicity, logD of compound at pH 7.4; type: physicochemical; details: buffer
[14] = Volume of distribution at steady state in Sprague-Dawley rat at 1 mg/kg, iv; type: ADME, organism-based; details: in vivo, read-out: Vdss
[15] = Plasma protein binding in cynomolgus monkey assessed as unbound fraction by ultracentrifugation method; type: ADME, cell-free, Macaca fascicularis; method in brief: as §3
[16] = system: Ba/F3 EGFR-Del19/T790M/C797S; assay: Antitumor activity against osimertinib-resistant mouse Ba/F3 EGFR-Del19/T790M/C797S cells implanted in NOD SCID mouse assessed as reduction in tumor volume at 100 mg/kg , po bid administered via oral gavage for 14 days; type: functional, organism-based; details: time 14.0 day
[17] = Half life in Sprague-Dawley rat at 1 mg/kg, iv; type: ADME, organism-based; details: in vivo; method in brief: as §6
[18] = system: Ba/F3 EGFR-T790M/C797S/L858R; assay: Antitumor activity against mouse Ba/F3 EGFR-T790M/C797S/L858R cells implanted in NOD SCID mouse assessed as reduction in tumor volume at 100 mg/kg, po bid administered via oral gavage for 14 days; type: functional, organism-based; details: time 14.0 day
[19] = Clearance in cynomolgus monkey at 0.5 mg/kg,iv; type: ADME, organism-based, Macaca fascicularis; details: in vivo; method in brief: as §2
[20] = Plasma protein binding in human assessed as unbound fraction by ultracentrifugation method; type: ADME, cell-free; method in brief: as §3
NCI-H1975 [21] = assay: Antitumor activity against human NCI-H1975 cells xenografted in BALB/c mouse assessed as reduction in tumor volume at 100 mg/kg , po bid administered via oral gavage for 14 days; type: functional, organism-based; details: time 14.0 day; method in brief: as §5
NSCLC = type: functional, organism-based; details: Homo sapiens, dose 75-100 mg/kg, route po, time 56.0 day
[22] = Half life in cynomolgus monkey at 0.5 mg/kg, iv; type: ADME, organism-based, Macaca fascicularis; details: in vivo; method in brief: as §2
[23] = Toxicity in BALB/c nude mouse xenografted with human NCI-H1975 cells assessed as effect on body weight at 100 mg/kg , po bid administered via oral gavage for 14 days; type: organism-based; details: in vivo, 336 h, time 14 day; method in brief: as §5
[24] = Thermodynamic solubility of the compound at pH 1.5; type: physicochemical; details: buffer
[25] = Oral bioavailability in cynomolgus monkey at […], iv; type: ADME, organism-based, Macaca fascicularis; details: in vivo, dose 2.5 mg/kg
NCI-H1975 [26] = assay: Antitumor activity against human NCI-H1975 cells xenografted in BALB/c mouse assessed as reduction in tumor volume at 30 mg/kg, po bid administered via oral gavage for 14 days; type: functional, organism-based; details: time 14.0 day; method in brief: as §5
[27] = Toxicity in BALB/c nude mouse xenografted with human NCI-H1975 cells assessed as effect on body weight at 25 mg/kg , po qd administered via oral gavage for 14 days; type: organism-based; details: in vivo, 336 h, time 14 day
Method in brief: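 Female BALB/c nude mice, 6–8 weeks old, bearing s.c. right-flank NCI-H1975 xenografts (5 × 10^6 cells in PBS:Matrigel 1:1). Once-daily oral gavage began at mean tumor volume ~155 mm3. Body weight and tumor size recorded every second day.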

[28] = Plasma protein binding in rat assessed as unbound fraction by ultracentrifugation method; type: ADME, cell-free; method in brief: as §3
[29] = Oral bioavailability in Beagle dog at […], iv; type: ADME, organism-based, Canis lupus familiaris; details: in vivo, dose 2.5 mg/kg
[30] = Half life in beagle dog at 0.5 mg/kg, iv; type: ADME, organism-based, Canis lupus familiaris; details: in vivo; method in brief: as §1
[31] = Oral bioavailability in Sprague-Dawley rat at […]; type: ADME, organism-based; details: in vivo, dose 2.5 mg/kg

clearance [1]: 13.7 mL/min/kg | clearance [2]: 4.9 mL/min/kg | CLH [3]: 23 µL/min | Vd [4]: 3.9 L/kg | Fu [5]: 1.4% | CLH [6]: 109 µL/min/mg | CLH [7]: 89 µL/min/mg | Therm_solubility [8]: 10 µg/mL | Papp [9]: 8 10^-6 cm/s | clearance [11]: 32.4 mL/min/kg | Vd [12]: 1.6 L/kg | logD [13]: 3.8 | Vd [14]: 2.3 L/kg | Fu [15]: 3.5% | half-life [17]: 1.3 h | clearance [19]: 4.9 mL/min/kg | Fu [20]: 1.1% | half-life [22]: 3.5 h | Therm_solubility [24]: 11000 µg/mL | F [25]: 33% | Fu [28]: 0.9% | F [29]: 49% | half-life [30]: 4.9 h | F [31]: 48%
SMILES: CO[C@@H]1CCN(c2nccc(Nc3cc4c(C(C)C)ccc(N5C[C@H](CS(C)(=O)=O)[C@H]5C)c4cn3)n2)C[C@@H]1F [TIGOZERTINIB]
Activity [10]: Non-Toxic | Activity [16]: Active | Activity [18]: Active | Activity (NCI-H1975 [21]): Active | Activity (NSCLC): Active | Activity [23]: Non-Toxic | Activity (NCI-H1975 [26]): Active | Activity [27]: Non-Toxic
